Screening results as filed in PubChem.
MPTP block = permeability transition pore inhibition; inhibition, % at 10 µM; isolated mouse mitochondria, Ca2+ swelling absorbance, 30 min; AID 602449; actives 1.4% (n = 360,000);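 active = inhibition of 50% or more, scaled per plate between neutral and stimulator controls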;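 note: 0% = DMSO wells given calcium and 100% = 1 mM EGTA wells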
MT1-MMP act inh = blocks activation of human MT1-MMP; P50281; actives 0.061% (n = 360,000); AID 651647; HT1080 RFP-PRO-GFP cells, GFP/RFP ratio fluorescence, overnight; percent of plate control window, DMSO zero; GFP/RFP ratio change, % at 20 µM;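 active = GFP/RFP ratio change of at least 30% with cell ATP level not reduced by more than half and red fluorescence within 50% of control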
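Test system: HT1080 cells expressing an RFP-PRO-GFP fluorescent reporter construct / Compound dosing: single-point 20 µM compound, 1% DMSO / Schedule: cells overnight before dosing, compound overnight, 37 °C, 5% CO2 / Evaluation: GFP/RFP fluorescence ratio / Control set: DMSO and RFP-L50D-GFP cell wells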
NR3A LBD binder = modulates the human NR3A ligand-binding domain; Tm shift relative to glycine control, % at 25 µM; AID 1259313; actives 2.5% (n = 340,000); NR3A LBD differential scanning fluorimetry, Tm shift; 0% = protein alone, 100% = glycine-bound protein;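 active = melting temperature shift of at least 10% of the positive control shift, at one fixed dose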
SKN-1 block = blocks SKN-1 activity in C. elegans | inhibition, % at 21.8 µM | actives 0.49% (n = 360,000) | C. elegans VP596 Pgst-4::GFP/RFP ratio, acrylamide-induced, 24 h;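 active = interference check ratio from 0.5 to 1.5 plus GFP to RFP signal ratio inhibition reaching or exceeding a fixed threshold, cut at about 30% in these data, passing the limit was not always enough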
ADAM17 inh = ADAM17 inhibition, QFRET primary screen | recombinant ADAM17, EDANS/DABCYL FRET peptide cleavage | inhibition, % at 6.95 µM | actives 0.83% (n = 370,000);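 active = inhibition above the mean of compounds lying between control limits plus 3 SD, set per campaign, cut at about 8.5% in these data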;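 note: 0% = DMSO-only wells as the low control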
Target sequence (P78536 215-824 limits assumed): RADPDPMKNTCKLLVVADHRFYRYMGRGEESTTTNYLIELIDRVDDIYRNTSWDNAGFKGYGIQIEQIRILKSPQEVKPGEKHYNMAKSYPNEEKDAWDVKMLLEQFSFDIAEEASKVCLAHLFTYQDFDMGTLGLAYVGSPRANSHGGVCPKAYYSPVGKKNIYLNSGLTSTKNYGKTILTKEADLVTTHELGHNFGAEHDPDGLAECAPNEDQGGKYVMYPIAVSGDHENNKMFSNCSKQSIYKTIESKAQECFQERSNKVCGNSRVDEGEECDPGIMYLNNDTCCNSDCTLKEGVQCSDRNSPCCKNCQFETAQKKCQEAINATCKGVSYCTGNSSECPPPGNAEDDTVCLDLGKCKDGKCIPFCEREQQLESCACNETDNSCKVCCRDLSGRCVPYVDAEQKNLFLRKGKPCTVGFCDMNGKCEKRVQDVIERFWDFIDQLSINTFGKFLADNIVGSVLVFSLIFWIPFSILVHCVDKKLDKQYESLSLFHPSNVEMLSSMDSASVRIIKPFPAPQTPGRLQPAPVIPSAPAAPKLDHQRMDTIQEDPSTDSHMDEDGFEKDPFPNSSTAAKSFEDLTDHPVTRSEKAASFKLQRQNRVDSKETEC
ADAM10 inh = inhibits human ADAM10. inhibition, % at 7 µM. actives 0.62% (n = 370,000). recombinant ADAM10, EDANS/DABCYL FRET peptide cleavage, 3 h. O14672;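 active = inhibition above a per-campaign cutoff equal to the mean of compounds falling between control-based bounds plus 3 SD, cut at about 20% in these data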;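 note: 0% = DMSO wells while the 100% control is not disclosed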
* marks the source's active call; other numbers are inactive results; i = inactive; . = no result shown. A selection: hits, their analogues and other compounds. The true share with any hit is near 4.7%.

SMILES	MPTP block	MT1-MMP act inh	NR3A LBD binder	SKN-1 block	ADAM17 inh	ADAM10 inh
O=C(Nc1ccccc1N1CCCCC1)c1ccc(F)c(S(=O)(=O)N2CCOCC2)c1	-1	-5	-3	6	4	4
Cc1ccc(-n2nc(C)cc2N)c(C)c1	0	-2	-1	-7	-1	-5
COCCn1c(SCC(=O)Nc2cccc(OC)c2)nnc1-c1ccccc1	0	6	11*	-4	3	13
O=C(O)c1ccccc1NCc1ccncc1	-2	4	-1	-1	-21	-69
CCOC(=O)C(CCC(=O)O)(CCC(C)C)c1csc(N)n1 (stereo not drawn)	1	0	0	1	-2	-6
Cc1[nH]c(=O)c(C#N)c2c1COC(C)(C)C2	0	1	1	-4	.	.
CC(=O)c1sc(N/N=C\c2ccc(Br)cc2)nc1C	13	-71	16*	11	-2	-16
O=C(O)COc1ccc(/C=N/NC(=O)C(O)(c2ccccc2)c2ccccc2)cc1	-1	3	0	40*	-1	-7
COc1ccccc1NC(=S)NCCSc1ccc(Cl)cc1	-1	3	-2	10	2	5
O=C(CSc1nc(C(F)(F)F)cc(=O)[nH]1)N1CCC(Cc2ccccc2)CC1	3	-6	13*	2	-4	-10
O=C(Nc1ccc2nc(-c3ccc(Br)o3)[nH]c2c1)c1ccco1	-2	6	10*	-22	-1	0
C/C(=N\NC(=O)C1CC1c1ccccc1)c1ccc(C)s1 (stereo not drawn)	0	2	2	-6	-5	11
CN(C)CCC(Oc1ccccc1OCc1ccccc1)c1ccccc1 (stereo not drawn)	0	-4	-1	1	-4	3
Cc1cccc(C)c1NC(=O)CN(C)C(=O)c1cc([N+](=O)[O-])ccc1N1CCOCC1	-1	2	1	6	-4	1
O=[N+]([O-])c1ccccc1/C=C/C=N/Nc1ccc(S(=O)(=O)Nc2ccc(Cl)cc2)cc1[N+](=O)[O-]	4	8	11*	-3	-1	-3
O=C1NN(c2ccc(F)c(Cl)c2)C(=O)/C1=C\c1cccc(OC(=O)c2cccs2)c1	-1	8	24*	-6	5	8
O=[N+]([O-])c1ccccc1N/N=C/c1cccc(O)c1O	5	1	0	1	1	2
COc1ccc(Nc2nc(C(=O)NCCCN3CCOCC3)cs2)cc1	1	-14	-1	33*	-3	-12
NS(=O)(=O)c1ccc(CNC(=S)Nc2ccc(F)c(Cl)c2)cc1	1	2	-1	1	0	3
CCOc1cc(/C=N/NC(=O)COc2nc(C)cc(COC)c2C#N)ccc1O	2	4	2	0	-7	-4
O=C(N/N=C/c1cccs1)[C@H]1C[C@@H]1c1ccccc1	6	0	22*	10	-1	6
COc1ccccc1NC(=O)CN1CCN(CC(=O)Nc2ccc(S(N)(=O)=O)cc2)CC1	-1	4	-2	-2	3	3
O=C(Cn1cnc2c(NCc3ccccc3)ncnc21)NCCCc1ccccc1	-2	4	17*	5	-2	4
Oc1ccccc1/C=N/Nc1cccc2cccnc12	2	5	10*	-1	-4	-14
CCC1CCCCN1CCCNS(=O)(=O)c1ccc2c(c1)oc(=O)n2C (stereo not drawn)	0	-21	-1	9	-1	-3
SMILES	MPTP block	MT1-MMP act inh	NR3A LBD binder	SKN-1 block	ADAM17 inh	ADAM10 inh
CC1CCCN(c2ccc(C(=O)NCc3ccc4c(c3)OCO4)cc2[N+](=O)[O-])C1 (stereo not drawn)	7	2	-8	14	5	16
CC1CC(C)CN(C(=O)COC(=O)/C=C/c2cccc([N+](=O)[O-])c2)C1 (stereo not drawn)	1	1	-2	-2	-3	-5
COCCn1c(SCC(=O)NCc2ccccc2)nc2ccccc21	1	-2	1	-3	1	-6
COc1ccc(Nc2nc(-c3ccccc3)nc3ccccc23)cc1S(=O)(=O)N1CCOCC1	5	-14	11*	2	-9	-14
CCOC(=O)c1cnn(-c2c(Cc3ccccc3)c(C)nc3c(-c4ccccc4)c(C)nn23)c1N	16	-8	2	24	10*	10
COc1ccc(OCCCC(=O)Nc2ccc(S(=O)(=O)N3CCOCC3)cc2)cc1	1	5	11*	-9	0	-3
NC(=O)c1nc[nH]c1C(=O)Nc1cccc(NC(=O)c2cccc(C(F)(F)F)c2)c1	0	8	-7	9	-2	2
COc1ccc(OC)c(NC(=O)c2ccccc2NC(=O)c2ccco2)c1	2	-5	-2	-4	-1	3
Cc1cc(C)cc(OCCCCn2cncn2)c1	0	0	3	-1	0	8
CC(C)NS(=O)(=O)c1ccc(NC(=S)NC(=O)c2cccc([N+](=O)[O-])c2)cc1	2	5	13*	12	0	-5
Cc1ccc(NC(=O)c2ccc(S(=O)(=O)N3CCOCC3)cc2)cc1	0	4	1	-10	2	-10
Cc1cc(NC(=O)CN2C(=O)NC(CC(C)C)C2=O)ccc1Br (stereo not drawn)	0	9	29*	-1	2	1
CC(=O)Nc1nc2ccc(Br)cc2s1	0	-2	0	35*	-1	4
O=C(O)c1ccc2nc3c(nc2c1)-c1ccccc1C3=O	11	-2	-1	-2	-2	-5
Cc1csc(NC(=O)CSc2nnc(C)c(=O)n2N)n1	-2	-3	-2	-11	-1	-18
O=C(N/N=C/C(Br)=C\c1ccccc1)c1ccc2nc[nH]c2c1	1	3	15*	-8	-2	2
CCCc1c(C)nn(-c2ncccc2[N+](=O)[O-])c1C	1	4	-2	3	-4	8
O=C(O)c1ccc2c(c1)[C@@H]1C=CC[C@@H]1[C@H](c1ccccn1)N2	2	-4	-1	44*	3	2
Cc1ccc(Cn2c(C(C)Nc3nc(-c4ccc(Cl)c([N+](=O)[O-])c4)cs3)nc3cc(C(F)(F)F)ccc32)cc1 (stereo not drawn)	2	-1	14*	-8	4	-2
C=CCNc1nc(-c2ccc(Cl)cc2)cs1	-4	3	-14	43*	-2	2
CCN1C(N(C)CCc2c[nH]c3ccccc23)=N[C@@H](c2cccc(C(F)(F)F)c2)C(C(=O)OC)=C1C	4	-4	-4	18	.	.
COc1cc(OC)cc(-c2nnc(NC(=O)CCS(=O)(=O)c3ccc(F)cc3)o2)c1	0	0	-1	0	0	5
COc1ccccc1NC(=O)c1ccc(NC(=O)c2cc3c(s2)CCC3)cc1	2	-1	30*	11	3	7
Cc1cc(N(C)C)ccc1N=Nc1ccc(N)cc1	5	13	-3	97*	7	14
Oc1c(C=C2N=c3ccccc3=N2)sc(=S)n1-c1ccc2ccccc2c1	34	0	17*	-7	-7	-10
COc1ccc(/C=C/C(=O)c2ccccc2)c(OC)c1	1	-8	-4	6	1	2
COc1cc(/C=N/Nc2ccc(C(=O)O)cc2)ccc1O	0	2	27*	7	-3	-19
